Measured values from ChEMBL document CHEMBL1687898, “Structure-activity relationships in glycosylated 2-phenyl-indoles, 2-phenyl-benzo[b]thiophenes and 2-phenyl-benzo[b]furans as DNA binding and potential antitumor agents” (Bioorg Med Chem, 2011).

Assays:
[1] = tested on: HT-29; experiment: Cytotoxicity against human HT-29 cells assessed as cell viability at 25 uM by MTS assay; format: functional; settings: read-out: Activity
Procedure, shortened: (§1)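 Cells kept in DMEM high glucose with 10% FBS and 2 mM L-glutamine, 37 °C, 5% CO2, and seeded at 1 × 10⁴ cells/well. After 24 h, switched to serum-free DMEM-F12 with albumin, transferrin and insulin, with or without compound. Incubated 3 days at 37 °C in triplicate to quintuplicate wells. MTS added for 2–2.5 h and read at 490 nm. Viability given as % of media-only control. IC50 from Boltzmann nonlinear regression.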

[2] = tested on: HepG2; experiment: Cytotoxicity against human HepG2 cells by MTS assay; format: functional, cell-based; procedure, shortened: as §1
[3] = tested on: Nucleic Acid; experiment: Displacement of ethidium bromide from herring sperm DNA assessed as remaining ethidium bromide at 100 uM by FID assay; format: nucleic-acid assay; settings: Clupeidae
[4] = tested on: MCF7; experiment: Cytotoxicity against human MCF7 cells by MTS assay; format: functional, cell-based; procedure, shortened: as §1
[5] = tested on: HT-29; experiment: Cytotoxicity against human HT-29 cells by MTS assay; format: functional, cell-based; procedure, shortened: as §1
[6] = tested on: MCF7; experiment: Cytotoxicity against human MCF7 cells assessed as cell viability at 25 uM by MTS assay; format: functional; settings: read-out: Activity; procedure, shortened: as §1
[7] = tested on: HepG2; experiment: Cytotoxicity against human HepG2 cells assessed as cell viability at 25 uM by MTS assay; format: functional; settings: read-out: Activity; procedure, shortened: as §1
[8] = tested on: Nucleic Acid; experiment: Displacement of ethidium bromide from herring sperm DNA assessed as remaining ethidium bromide at 50 uM by FID assay; format: nucleic-acid assay; settings: Clupeidae
Procedure, shortened: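 Single-point FID. Read EtBr (5 µM) in BPE buffer (pH 7.0), exc 520 nm, em 540–700 nm, then read again with sheared herring sperm DNA added; the intensity difference is 100%. Compound added from 10 mM DMSO stock to a final 50 µM, equilibrated ~3 min, rescanned until steady. % EtBr remaining is the mean of triplicates.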

[9] = tested on: Nucleic Acid; experiment: Displacement of ethidium bromide from herring sperm DNA assessed as compound concentration required to 50% fluorescence loss of EtBr by FID assay; format: nucleic-acid assay; settings: Clupeidae
Procedure, shortened: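 Multiple-point FID in the same system: 0.2 µL aliquots of 10 mM DMSO stock added stepwise, fluorescence read after each addition, until 50% loss of EtBr fluorescence. Apparent binding constant K_Ligand = K_EtBr × [EtBr]/[Ligand]50%.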

[10] = tested on: Nucleic Acid; experiment: Displacement of ethidium bromide from herring sperm DNA assessed as remaining ethidium bromide at 20 uM by FID assay; format: nucleic-acid assay; settings: Clupeidae
[11] = tested on: HepG2; experiment: Cytotoxicity against human HepG2 cells assessed as cell viability at 100 uM by MTS assay; format: functional; settings: read-out: Activity
[12] = tested on: HT-29; experiment: Cytotoxicity against human HT-29 cells assessed as cell viability at 100 uM by MTS assay; format: functional; settings: read-out: Activity
[13] = tested on: MCF7; experiment: Cytotoxicity against human MCF7 cells assessed as cell viability at 100 uM by MTS assay; format: functional; settings: read-out: Activity

Row | SMILES | viability at 25 µM [1] [%] | IC50 [2] [µM] | Activity [3] [%] | IC50 [4] [µM] | IC50 [5] [µM] | viability at 25 µM [6] [%] | viability at 25 µM [7] [%] | Activity [8] [%] | Activity [9] [µM] | Activity [10] [%] | viability at 100 µM [11] [%] | viability at 100 µM [12] [%] | viability at 100 µM [13] [%]
1 | C[C@@H]1O[C@@H](OCCCc2c(-c3ccccc3)oc3ccccc23)CC[C@@H]1N | < 1 | 7.7 | 43.5 | 13.8 | 6.9 | < 1 | < 1 | – | – | – | – | – | –
2 | C[C@@H]1O[C@@H](OCC#Cc2c(-c3ccccc3)sc3ccccc23)CC[C@H]1O | 6 | 16.4 | – | – | 11.1 | 51 | 25 | 103 | – | – | – | – | –
3 | Cc1ccc(S(=O)(=O)n2c(-c3ccccc3)c(C#CCO[C@H]3CC[C@@H](O)[C@H](C)O3)c3ccccc32)cc1 | 54 | – | – | – | – | 40 | 27 | 111 | – | – | – | – | –
4 | C[C@@H]1O[C@@H](OCC#Cc2c(-c3ccccc3)oc3ccccc23)CC[C@@H]1N | – | – | 68.5 | – | – | – | – | 68.5 | – | – | – | – | –
5 | C[C@@H]1O[C@@H](OCCCc2c(-c3ccccc3)oc3ccccc23)CC[C@H]1O | 25 | – | – | – | 16.9 | 65 | 62 | – | – | – | – | – | –
6 | CC(=O)O[C@@H]1CC[C@@H](OCC#Cc2c(-c3ccccc3)sc3ccccc23)O[C@H]1C | < 1 | 15.7 | – | – | 10 | 40 | 8 | – | – | – | – | – | –
7 | C[C@@H]1O[C@@H](OCC#Cc2c(-c3ccccc3)oc3ccccc23)CC[C@H]1O | 3 | 15.3 | – | – | 13.1 | 38 | < 1 | 96.7 | – | – | – | – | –
8 | CC(=O)O[C@@H]1CC[C@H](OCC#Cc2c(-c3ccccc3)oc3ccccc23)O[C@H]1C | 8 | 19.2 | – | – | 11.8 | 24 | 5 | – | – | – | – | – | –
9 | CC(=O)O[C@@H]1CC[C@@H](OCC#Cc2c(-c3ccccc3)oc3ccccc23)O[C@H]1C | 9 | 20.9 | – | – | 10.7 | 78 | 15 | – | – | – | – | – | –
10 | C[C@@H]1O[C@H](OCC#Cc2c(-c3ccccc3)sc3ccccc23)CC[C@@H]1N | < 1 | 4.9 | – | 7.7 | 4.6 | < 1 | < 1 | 26.6 | 45 | – | – | – | –
11 | Cc1ccc(S(=O)(=O)n2c(-c3ccccc3)c(C#CCO[C@H]3CC[C@H](N)[C@H](C)O3)c3ccccc32)cc1 | – | – | – | – | – | – | – | 38.6 | – | – | – | – | –
12 | Cc1ccc(S(=O)(=O)n2c(-c3ccccc3)c(C#CCO[C@@H]3CC[C@H](N)[C@H](C)O3)c3ccccc32)cc1 | < 1 | 5 | – | 5.3 | 5.3 | < 1 | < 1 | 19.8 | 55 | > 100 | – | – | –
13 | C[C@@H]1O[C@@H](OCC#Cc2c(-c3ccccc3)sc3ccccc23)CC[C@@H]1O | 10 | 15.6 | – | – | 13.4 | 56 | 10 | – | – | – | – | – | –
14 | C[C@@H]1O[C@@H](OCCCc2c(-c3ccccc3)sc3ccccc23)CC[C@@H]1N | < 1 | 7.5 | 51.9 | 11.8 | 8.2 | < 1 | < 1 | – | – | – | – | – | –
15 | CC(=O)O[C@@H]1CC[C@H](OCC#Cc2c(-c3ccccc3)sc3ccccc23)O[C@H]1C | < 1 | 12.3 | – | – | 7.2 | 27 | < 1 | – | – | – | – | – | –
16 | C[C@@H]1O[C@@H](OCC#Cc2c(-c3ccccc3)sc3ccccc23)CC[C@@H]1OC(=O)c1ccccc1 | 81 | – | – | – | – | 100 | 99 | – | – | – | – | – | –
17 | C[C@@H]1O[C@H](OCC#Cc2c(-c3ccccc3)sc3ccccc23)CC[C@H]1O | 2 | 13.6 | – | – | 12.8 | 23 | 7 | 99.9 | – | – | – | – | –
18 | C[C@@H]1O[C@@H](OCCCc2c(-c3ccccc3)sc3ccccc23)CC[C@H]1O | 19 | – | – | – | 15.3 | 68 | 84 | – | – | – | – | – | –
19 | C[C@@H]1O[C@H](OCC#Cc2c(-c3ccccc3)oc3ccccc23)CC[C@H]1O | 7 | 22.3 | – | – | 12.4 | 29 | 6 | 103 | – | – | – | – | –
20 | CC(=O)O[C@@H]1CC[C@H](OCCCc2c(-c3ccccc3)oc3ccccc23)O[C@H]1C | 19 | – | – | – | 17.8 | 53 | 42 | – | – | – | – | – | –
21 | C[C@@H]1O[C@@H](OCC#Cc2c(-c3ccccc3)sc3ccccc23)CC[C@@H]1OC=O | 2 | 19.8 | – | – | 12.6 | 59 | 17 | – | – | – | – | – | –
22 | Cc1ccc(S(=O)(=O)n2c(-c3ccccc3)c(C#CCO[C@@H]3CC[C@@H](O)[C@H](C)O3)c3ccccc32)cc1 | 24 | 18.6 | – | – | – | 33 | 5 | 109 | – | – | – | – | –
23 | CC(=O)O[C@@H]1CC[C@H](OCCCc2c(-c3ccccc3)sc3ccccc23)O[C@H]1C | 9 | – | – | – | 10.2 | 47 | 72 | – | – | – | – | – | –
24 | OCCCc1c(-c2ccccc2)sc2ccccc12 | < 1 | – | – | – | 16.3 | 79 | 87 | – | – | – | < 1 | < 1 | < 1
25 | C[C@@H]1O[C@@H](OCC#Cc2c(-c3ccccc3)sc3ccccc23)CC[C@@H]1N | – | – | 79.9 | – | – | – | – | 79.9 | – | – | – | – | –
26 | C[C@@H]1O[C@@H](OCC#Cc2c(-c3ccccc3)sc3ccccc23)CC[C@H]1OC=O | – | 17.4 | – | – | 7.7 | 37 | < 1 | – | – | – | – | – | –
27 | OCCCc1c(-c2ccccc2)oc2ccccc12 | 76 | – | – | – | – | 94 | 91 | – | – | – | < 1 | < 1 | 16
28 | C[C@@H]1O[C@H](OCC#Cc2c(-c3ccccc3)oc3ccccc23)CC[C@@H]1N | < 1 | 6.7 | – | 8.3 | 5.4 | < 1 | < 1 | 26.9 | 55 | > 100 | – | – | –
29 | C[C@@H]1O[C@@H](OCC#Cc2c(-c3ccccc3)sc3ccccc23)CC[C@H]1N | < 1 | 4.7 | – | 6.6 | 5.3 | < 1 | < 1 | – | – | – | – | – | –
